Our source for the IC50 and Activity values is ChEMBL document CHEMBL1240424, “Design and synthesis of potent inhibitors of beta-ketoacyl-acyl carrier protein synthase III (FabH) as potential antibacterial agents” (Eur J Med Chem, 2010).

Experiment [1] can be described thus: Inhibition of Escherichia coli N-terminal His-tagged FabH expressed in Escherichia coli BL21(DE3) after 25 mins. The method, boiled down:
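His-tagged E. coli FabH was Ni-NTA purified. Reaction: 1 nM FabH, 2.5 μM holo-ACP, 20 mM sodium phosphate pH 7.0, 0.5 mM DTT, 0.25 mM MgCl₂. Started with 25 μM acetyl-CoA plus [³H]acetyl-CoA and run 25 min. Stopped with cold 50% TCA, pellet washed and dissolved in NaOH, ³H counted by scintillation. Inhibitors added from DMSO, final ≤2% DMSO, to give IC50.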

In a further experiment the test system is Escherichia coli. Kind of experiment: Antibacterial activity against Escherichia coli after 24 hrs by MTT assay. It is filed as functional. The method, boiled down:
(§1)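 Broth microdilution in Mueller–Hinton medium. Compounds from a 100 μg/mL DMSO stock were serially diluted, and inoculum was about 10⁵ cfu/mL. Plates were incubated 24 h at 37 °C and MIC was read visually. MTT (2 mg/mL in PBS pH 7.4) was then added for 4–5 h at room temperature, dye extracted with acidified isopropanol for 12 h, and OD read at 550 nm.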

The subject of another experiment is Staphylococcus aureus. The experiment can be described thus: Antibacterial activity against Staphylococcus aureus after 24 hrs by MTT assay. It is filed as functional. The method, boiled down: as §1
For another experiment, the system named is Pseudomonas fluorescens. Kind of experiment: Antibacterial activity against Pseudomonas fluorescens after 24 hrs by MTT assay. It is filed as functional. The procedure, abridged: as §1
A further experiment deals with Bacillus subtilis. The experiment can be described thus: Antibacterial activity against Bacillus subtilis after 24 hrs by MTT assay. The format is functional. The procedure, abridged: as §1

pIC50: −log10 of the molar value.

`Oc1ccc(F)cc1/C=N/c1ccc(Cl)cc1` showed a pIC50 in experiment [1] of 4.37. For the same compound, the Activity in the experiment with Escherichia coli is 12.5 µg/mL; in the experiment with Staphylococcus aureus, 25 µg/mL; in the experiment with Pseudomonas fluorescens, 25 µg/mL; with Bacillus subtilis, 50 µg/mL.

For `Oc1ccc(F)cc1/C=N/c1ccc(Br)cc1`, the Activity was 25 µg/mL in the experiment on Escherichia coli, 50 µg/mL in the experiment on Staphylococcus aureus, 25 µg/mL in the experiment on Pseudomonas fluorescens and 50 µg/mL in the experiment with Bacillus subtilis.

`Oc1ccc(F)cc1/C=N/CCN1CCNCC1` had a pIC50 in experiment [1] of 4.31. In addition, the Activity with Escherichia coli came to 12.5 µg/mL; in the experiment with Staphylococcus aureus it was 25 µg/mL; in the experiment on Pseudomonas fluorescens, 25 µg/mL; in the experiment on Bacillus subtilis it was 50 µg/mL.

Turning to `Oc1ccc(F)cc1/C=N/c1ccccn1`, the Activity in the experiment on Escherichia coli was 50 µg/mL; with Staphylococcus aureus, 100 µg/mL; with Pseudomonas fluorescens, 100 µg/mL; in the experiment on Bacillus subtilis it was above 100 µg/mL.

As for `Oc1ccc(F)cc1/C=N/c1ccccc1Cl`, the pIC50 in experiment [1] was 4.93. In addition, the Activity with Escherichia coli came out at 6.25 µg/mL; in the experiment on Staphylococcus aureus, 12.5 µg/mL; in the experiment with Pseudomonas fluorescens, 12.5 µg/mL; in the experiment on Bacillus subtilis, 12.5 µg/mL.

Take `Oc1ccc(F)cc1/C=N/C1CCCC1`: the negative-log IC50 (pIC50) in experiment [1] was 4.74. For the same compound, the Activity in the experiment on Escherichia coli amounted to 12.5 µg/mL; in the experiment with Staphylococcus aureus, 25 µg/mL; with Pseudomonas fluorescens, 12.5 µg/mL; in the experiment on Bacillus subtilis, 25 µg/mL.

In experiment [1], `Oc1ccc(F)cc1/C=N/CC1CCCCC1` showed a pIC50 of 5.17. Further, the Activity amounted to 6.25 µg/mL in the experiment on Escherichia coli, 25 µg/mL in the experiment with Staphylococcus aureus, 6.25 µg/mL with Pseudomonas fluorescens and 12.5 µg/mL in the experiment with Bacillus subtilis.

Turning to `Oc1ccc(F)cc1/C=N/C1CCN(Cc2ccccc2)CC1`, the Activity in the experiment with Escherichia coli, in the experiment with Staphylococcus aureus, in the experiment with Pseudomonas fluorescens and in the experiment with Bacillus subtilis was above 100 µg/mL throughout.

For the compound `Oc1ccc(F)cc1/C=N/CCCN1CCOCC1`, the Activity in the experiment with Escherichia coli, in the experiment on Staphylococcus aureus, in the experiment with Pseudomonas fluorescens and in the experiment on Bacillus subtilis was above 100 µg/mL each time.

For `Oc1ccc(/N=C/c2cc(F)ccc2O)cc1`, the Activity in the experiment on Escherichia coli, in the experiment with Staphylococcus aureus, with Pseudomonas fluorescens and in the experiment on Bacillus subtilis was above 100 µg/mL each time.

`CC(C)c1ccc(/N=C/c2cc(F)ccc2O)cc1`: the Activity in the experiment with Escherichia coli is above 100 µg/mL; with Staphylococcus aureus, above 100 µg/mL; in the experiment with Pseudomonas fluorescens it was 100 µg/mL; with Bacillus subtilis it was above 100 µg/mL.

`Oc1ccc(F)cc1/C=N/CCN1CCOCC1`: the Activity in the experiment on Escherichia coli amounted to 25 µg/mL; in the experiment on Staphylococcus aureus it was 50 µg/mL; in the experiment on Pseudomonas fluorescens, 25 µg/mL; in the experiment on Bacillus subtilis it was 50 µg/mL.

In the case of `CN(C)CCC/N=C/c1cc(F)ccc1O`, the Activity with Escherichia coli, in the experiment on Staphylococcus aureus, in the experiment on Pseudomonas fluorescens and in the experiment on Bacillus subtilis was above 100 µg/mL throughout.

The compound `Oc1ccc(F)cc1/C=N/c1ccc(F)cc1` had a negative-log IC50 (pIC50) in experiment [1] of 4.54. In addition, the Activity with Escherichia coli came to 12.5 µg/mL; with Staphylococcus aureus it was 12.5 µg/mL; in the experiment with Pseudomonas fluorescens, 12.5 µg/mL; with Bacillus subtilis, 25 µg/mL.

Compound `Oc1ccc(F)cc1/C=N/C1CCCCC1` gave a pIC50 in experiment [1] of 5.13. Moreover, the Activity came to 6.25 µg/mL with Escherichia coli, 12.5 µg/mL in the experiment with Staphylococcus aureus, 12.5 µg/mL in the experiment with Pseudomonas fluorescens and 25 µg/mL in the experiment with Bacillus subtilis.

For `O=[N+]([O-])c1ccc(/N=C/c2cc(F)ccc2O)cc1`, the Activity with Escherichia coli, in the experiment with Staphylococcus aureus, with Pseudomonas fluorescens and in the experiment with Bacillus subtilis was above 100 µg/mL each time.

As for `CCN(CC)CCC/N=C/c1cc(F)ccc1O`, the Activity in the experiment with Escherichia coli, in the experiment on Staphylococcus aureus, in the experiment with Pseudomonas fluorescens and in the experiment on Bacillus subtilis was above 100 µg/mL throughout.

Turning to `Cc1ccc(/N=C/c2cc(F)ccc2O)cc1`, the Activity with Escherichia coli is 50 µg/mL; with Staphylococcus aureus, 100 µg/mL; with Pseudomonas fluorescens it was 50 µg/mL; in the experiment with Bacillus subtilis, above 100 µg/mL.

As for `Oc1ccc(F)cc1/C=N/c1ccccc1F`, the pIC50 in experiment [1] was 5.07. The Activity worked out at 6.25 µg/mL in the experiment with Escherichia coli, 6.25 µg/mL in the experiment on Staphylococcus aureus, 6.25 µg/mL in the experiment on Pseudomonas fluorescens and 12.5 µg/mL in the experiment with Bacillus subtilis.

Take `Oc1ccc(CC/N=C/c2cc(F)ccc2O)cc1`: in experiment [1], the pIC50 is 5.57. The Activity with Escherichia coli came to 1.56 µg/mL; in the experiment with Staphylococcus aureus it was 1.56 µg/mL; in the experiment on Pseudomonas fluorescens, 3.13 µg/mL; in the experiment with Bacillus subtilis, 6.25 µg/mL.

Turning to `NC[C@H]1O[C@H](O[C@H]2[C@H](O)[C@@H](O[C@H]3O[C@H](CO)[C@@H](O)[C@H](N)[C@H]3O)[C@H](N)C[C@@H]2N)[C@H](O)[C@@H](O)[C@@H]1O` [KANAMYCIN], the Activity in the experiment with Escherichia coli came out at 3.13 µg/mL; in the experiment with Staphylococcus aureus, 1.56 µg/mL; in the experiment on Pseudomonas fluorescens it was 3.13 µg/mL; in the experiment on Bacillus subtilis, 1.56 µg/mL.
